According to publication PMC6348062 (Journal of medicinal chemistry, 2016):

Legend:
[1] = target: T1, LMW-PTP (Homo sapiens, UniProt P24666); format: biochemical; settings: for IC50: read-out: IC50 against LMW-PTP, weak ligands, values in mM; for mode of inhibition of LMW-PTP: Lineweaver-Burk, pNPP as substrate
T1 sequence (P24666 1-158): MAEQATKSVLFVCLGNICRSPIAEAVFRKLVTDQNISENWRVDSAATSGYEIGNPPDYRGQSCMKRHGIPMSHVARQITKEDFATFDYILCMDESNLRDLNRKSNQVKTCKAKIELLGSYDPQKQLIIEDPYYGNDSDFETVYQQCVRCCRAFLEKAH

[2] = target: T2, SHP2 (Homo sapiens, UniProt Q06124); test: PTP activity assay with pNPP, SHP2; format: biochemical; settings: read-out: IC50 for SHP2; values in mM
T2 sequence (Q06124 1-593): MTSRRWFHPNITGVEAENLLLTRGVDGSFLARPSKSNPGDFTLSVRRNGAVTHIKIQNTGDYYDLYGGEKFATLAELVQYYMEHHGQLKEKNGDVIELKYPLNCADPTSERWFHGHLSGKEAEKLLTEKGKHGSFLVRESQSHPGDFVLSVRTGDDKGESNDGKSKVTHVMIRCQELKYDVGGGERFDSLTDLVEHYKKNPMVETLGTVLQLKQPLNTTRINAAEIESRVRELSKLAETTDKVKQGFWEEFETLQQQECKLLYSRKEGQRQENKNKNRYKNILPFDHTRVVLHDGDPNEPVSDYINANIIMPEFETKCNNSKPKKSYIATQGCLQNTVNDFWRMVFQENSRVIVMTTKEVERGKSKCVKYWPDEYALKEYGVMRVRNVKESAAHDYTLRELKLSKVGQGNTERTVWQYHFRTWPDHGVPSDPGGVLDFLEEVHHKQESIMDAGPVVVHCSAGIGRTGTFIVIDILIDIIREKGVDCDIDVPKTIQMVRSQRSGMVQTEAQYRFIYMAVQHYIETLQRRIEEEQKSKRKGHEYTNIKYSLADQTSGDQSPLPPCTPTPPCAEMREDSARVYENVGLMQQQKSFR

[3] = target: T3, PTP1B (Homo sapiens, UniProt P18031); test: PTP activity assay with pNPP, PTP1B; format: biochemical; settings: read-out: IC50 for PTP1B; values in mM
T3 sequence (P18031 1-435): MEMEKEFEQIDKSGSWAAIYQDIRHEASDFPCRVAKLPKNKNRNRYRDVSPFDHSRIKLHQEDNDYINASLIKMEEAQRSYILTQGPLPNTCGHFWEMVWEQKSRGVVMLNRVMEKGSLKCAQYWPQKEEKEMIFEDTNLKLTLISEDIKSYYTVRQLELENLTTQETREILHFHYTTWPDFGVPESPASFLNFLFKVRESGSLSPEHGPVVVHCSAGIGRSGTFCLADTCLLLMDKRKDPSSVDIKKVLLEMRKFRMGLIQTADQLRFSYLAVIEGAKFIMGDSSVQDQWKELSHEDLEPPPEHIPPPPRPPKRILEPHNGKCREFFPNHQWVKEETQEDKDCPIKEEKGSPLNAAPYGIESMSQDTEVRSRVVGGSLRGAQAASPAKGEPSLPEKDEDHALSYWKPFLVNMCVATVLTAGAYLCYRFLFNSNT

[4] = target: T4, PTPH1 (Homo sapiens, UniProt P26045); test: PTP activity assay with pNPP, PTPH1; format: biochemical
T4 sequence (P26045 1-913): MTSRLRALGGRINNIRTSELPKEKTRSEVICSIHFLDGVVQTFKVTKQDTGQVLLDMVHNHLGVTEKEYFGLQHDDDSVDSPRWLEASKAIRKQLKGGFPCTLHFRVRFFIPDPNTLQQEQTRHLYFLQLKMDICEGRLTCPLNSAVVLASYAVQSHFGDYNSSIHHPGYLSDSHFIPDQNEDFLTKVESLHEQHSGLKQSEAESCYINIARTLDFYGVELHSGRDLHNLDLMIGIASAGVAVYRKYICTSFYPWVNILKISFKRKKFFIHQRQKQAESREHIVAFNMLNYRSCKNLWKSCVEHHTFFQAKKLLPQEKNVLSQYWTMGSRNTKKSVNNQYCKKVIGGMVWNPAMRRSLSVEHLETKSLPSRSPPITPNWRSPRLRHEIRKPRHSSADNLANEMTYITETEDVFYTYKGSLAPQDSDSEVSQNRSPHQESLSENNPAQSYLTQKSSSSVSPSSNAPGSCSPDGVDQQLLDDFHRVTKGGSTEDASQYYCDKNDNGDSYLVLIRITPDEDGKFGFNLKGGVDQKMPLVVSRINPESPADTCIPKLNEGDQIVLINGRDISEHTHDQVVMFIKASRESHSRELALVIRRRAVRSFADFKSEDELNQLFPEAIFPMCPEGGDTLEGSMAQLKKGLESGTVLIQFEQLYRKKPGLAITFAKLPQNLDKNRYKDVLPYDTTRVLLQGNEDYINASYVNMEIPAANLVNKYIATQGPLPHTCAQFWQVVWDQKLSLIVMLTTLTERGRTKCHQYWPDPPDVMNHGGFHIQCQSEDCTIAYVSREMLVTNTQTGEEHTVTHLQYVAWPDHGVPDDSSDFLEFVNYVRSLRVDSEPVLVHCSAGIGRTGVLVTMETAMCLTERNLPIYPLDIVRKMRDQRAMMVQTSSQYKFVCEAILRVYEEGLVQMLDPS

[5] = system: panel of 24 phosphatases; test: Selectivity profiling against panel of 24 phosphatases; format: biochemical; settings: for inhibitory activity against the phosphatases in the panel: at 200 μM concentration; for preference (selectivity) for LMW-PTP over the panel of other PTPs: over all 24 other phosphatases
[6] = target: T1, LMW-PTP; test: Screen of SPAA-based focused library at ~10 μM, LMW-PTP; format: biochemical; settings: compound concentration ~10 μM, crude library wells
[7] = system: insulin induced AKT phosphorylation in HepG2 cells; test: Insulin induced AKT phosphorylation in HepG2 cells; format: cell-based; settings: 2 h pretreatment, 50 nM insulin 30 min, compound 33 at 16 μM
Summary of the method: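 HepG2 cells grown in DMEM with 10% FBS at 37 °C and 5% CO2. At 60-80% confluence, cells were serum-starved overnight, then given vehicle or test compound for 2 h. They were left unstimulated or stimulated with 50 nM insulin for 30 min, then lysed. Immunoblotting used a 10% polyacrylamide gel with anti-phospho-AKT and anti-AKT antibodies, ECL detection and densitometry. pAKT/AKT ratios were normalized to vehicle.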

With `O=S(=O)(O)CCN1CCOCC1` [MES] as the molecule, how does the IC50 [1] read?
Its IC50 is > 10 mM.

With `NC(=O)C(c1ccccc1)S(=O)(=O)O` (centres unmarked) [SPAA, SulfoPhenyl Acetic Amide] as the molecule, how does the IC50 [1] read?
Its IC50 is 2 mM.

What about the IC50 [2] of the same molecule?
Its IC50 is > 50 mM.

And the IC50 [3]?
Its IC50 is > 50 mM.

Which IC50 [4] does the source give for `Cc1c(Br)cc(NC(=O)C(c2ccccc2)S(=O)(=O)O)cc1Br` (centres unmarked) [compound 1] here?
Its IC50 is > 200 µM.

Which IC50 [4] does the source give for `O=C(Nc1ccc(OCc2ccccc2)c(Cl)c1)C(c1ccccc1)S(=O)(=O)O` (centres unmarked) [compound 2] here?
Its IC50 is > 200 µM.

With `O=C(Nc1ccc2nc(C(F)(F)F)[nH]c2c1)C(c1ccccc1)S(=O)(=O)O` (centres unmarked) [compound 3] as the molecule, how does the IC50 [4] read?
The IC50 was > 200 µM.

And the “inhibitory activity against the phosphatases in the panel” value [5]?
Its value is “no inhibitory activity”.

And the “preference (selectivity) for LMW-PTP over the panel of other PTPs” value [5]?
Its value is “greater than 35 fold”.

How did the IC50 [4] turn out when `O=C(Nc1ccc(-n2ccnc2)cc1)C(c1ccccc1)S(=O)(=O)O` (centres unmarked) [compound 4] was run?
Its IC50 is > 100 µM.

What does the source list for `O=C(Nc1ccc(N2CCOCC2)cc1)C(c1ccccc1)S(=O)(=O)O` (centres unmarked) [compound 5]?
IC50 [4]: > 200 µM; inhibitory activity against the phosphatases in the panel [5]: no inhibitory activity

What does the source list for `O=C(Nc1cnc2ccccc2c1)C(c1ccccc1)S(=O)(=O)O` (centres unmarked) [compound 6]?
IC50 [4]: > 200 µM; inhibitory activity against the phosphatases in the panel [5]: no inhibitory activity

What does the source list for `O=C(Nc1nc2ccccc2s1)C(c1ccccc1)S(=O)(=O)O` (centres unmarked) [compound 7]?
mode of inhibition of LMW-PTP [1]: competitive; IC50 [4]: > 200 µM

`O=C(Nc1cc(C(F)(F)F)cc(C(F)(F)F)c1)C(c1ccccc1)S(=O)(=O)O` (centres unmarked) [compound 8] was tested. Which IC50 [4] did it give?
Its IC50 is > 200 µM.

Which results are given for `O=C(Nc1ccccc1)C(c1ccccc1)S(=O)(=O)O` (centres unmarked) [compound 9]?
inhibitory activity toward LMW-PTP (in words) [1]: significantly reduced activities; fold decrease in inhibitory activity versus compound 7 ([1]; relative to compound 7): > 15 fold

For `O=C(Nc1nccs1)C(c1ccccc1)S(=O)(=O)O` (centres unmarked) [compound 10], which “inhibitory activity toward LMW-PTP (in words)” value [1] is on record?
Its value is “significantly reduced activities”.

With `CCCNC(=O)C(c1ccccc1)S(=O)(=O)O` (centres unmarked) [compound 11] as the molecule, how does the “inhibitory activity toward LMW-PTP (in words)” value [1] read?
Its value is “inactive”.

And the “inhibition against LMW-PTP in library screen” value [6]?
Its value is “inactive”.

Which “fold more active than compound 7 against LMW-PTP” value [1] does the source give for `O=C(Nc1nc2ccc([N+](=O)[O-])cc2s1)C(c1ccccc1)S(=O)(=O)O` (centres unmarked) [compound 28] here?
The value was 3.5 fold.

And the “mode of inhibition of LMW-PTP” value [1]?
The value was “competitive”.

What about the IC50 [4] of the same molecule?
The IC50 was > 100 µM.

And the “preference (selectivity) for LMW-PTP over the panel of other PTPs” value [5]?
The value was “over 50 fold”.

Which “fold more active than compound 7 against LMW-PTP” value [1] does the source give for `CCOC(=O)c1ccc2nc(NC(=O)C(c3ccccc3)S(=O)(=O)O)sc2c1` (centres unmarked) [compound 32] here?
The value was 2.5 fold.

Which results are given for `O=C(Cc1ccccc1)Nc1nc2ccc([N+](=O)[O-])cc2s1` [compound 33]?
inhibitory activity toward LMW-PTP (in words) [1]: completely abolishes; effect on insulin induced AKT phosphorylation (in words) [7]: no effect
